Published values of several laboratories.
MTNR1A: Melatonin receptor type 1A (MTNR1A, Homo sapiens, UniProt P48039)

| SMILES | target | test | conditions | endpoint | value |
| --- | --- | --- | --- | --- | --- |
| COc1ccc2cccc(C(CO)CNC(=O)CF)c2c1 (centres unmarked) | MTNR1A | GTPγS binding, agonist, radiometric | cell membranes | Emax | 47% |
| COc1ncccc1-c1cnn2ccc(N3CCN(C(=O)OC(C)C)CC3)nc12 | Serine/threonine-protein kinase ULK3 (ULK3, Homo sapiens, UniProt Q6PHR2) | binding, competition with immobilised ligand | 1 µM | remaining binding | 54% |
| C#Cc1n[nH]c2c(-c3cn([C@@H](C)c4ccccn4)c(=O)[nH]c3=O)cc(F)cc12 | Rho-associated protein kinase 2 (ROCK2, Homo sapiens, UniProt O75116) | enzyme activity, inhibitor | 0.1 µM | inhibition | 1.2% |
| Nc1ncc(-c2nc(N3CCOCC3)nc(N3CCOCC3)n2)c(C(F)F)n1 | Serine/threonine-protein kinase DCLK3 (DCLK3, Homo sapiens, UniProt Q9C098) | binding, competition with immobilised ligand | 10 µM | remaining binding | 73% |
| COc1ccc2[nH]cc(CCNC(=O)CI)c2c1 | MTNR1A | GTPγS binding, agonist, radiometric | cell membranes | Emax | 83% |
| Cc1nn(C)cc1-c1nc2c(N3CCN(Cc4ccc(Cl)cc4)CC3)c(Cl)cnc2[nH]1 | Receptor-type tyrosine-protein kinase FLT3 (FLT3, Homo sapiens, UniProt P36888) | binding, competition with immobilised ligand | 1 µM | remaining binding | 0.4% |
| CCN(CC)CCCC[C@H](NC(=O)[C@H](CC(C)C)NC(=O)[C@H](C)NC(=O)[C@H](Cc1ccccc1)NC(=O)c1ccc(C(C)(C)C)cc1)C(=O)N[C@@H](CO)C(=O)OC | B2 bradykinin receptor (BDKRB2, Homo sapiens, UniProt P30411) | ligand displacement, radioligand | 10 µM | remaining binding | 107% |
| CNC1(c2ccccc2Cl)CCCCC1=O (racemic) | Fatty-acid amide hydrolase 1 (FAAH, Homo sapiens, UniProt O00519) | enzyme activity, inhibitor | 30 µM | inhibition | 2% |
